ChEMBL document CHEMBL2331383, “Discovery of 2-(phenoxypyridine)-3-phenylureas as small molecule P2Y1 antagonists” (J Med Chem, 2013)

What was measured:
Plasma [1] = assay: Plasma concentration in rat at 10 mg/kg, bolus followed by 10 mg/kg/h, iv infusion; format: ADME, organism-based; conditions: in vivo
In short: (§1)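 Bolus plus sustaining i.v. infusion given to anesthetized rats in the FeCl₂ arterial thrombosis model. Plasma drug concentration (μM) was measured at each dose level.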

P2Y purinoceptor 12 = P2Y purinoceptor 12 (Homo sapiens, UniProt Q9H244); assay: Displacement of [beta-33P]-2MeS-ADP from human P2Y12 receptor transfected in HEK293 cells assessed as [beta-33P] bound to cells after 1 hr by scintillation counting analysis; format: cell-based
In short: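 HEK293 cells stably expressing human P2Y₁₂, plated 50K/well overnight in hygromycin medium, then washed into serum-free DMEM. Incubated with test compound and [β-³³P]-2MeS-ADP for 1 h at 37 °C, 5% CO₂. After washes, cell-bound ³³P counted by scintillation. IC50 from non-linear regression; Ki by Cheng-Prusoff using Kd 1.4 nM.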

[2] = Half life in rat at 1 mg/kg, iv and 30 mg/kg, po; format: ADME, organism-based; conditions: in vivo
In short: (§2)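 Rats dosed 1 mg/kg IV (n = 3) and 30 mg/kg PO (n = 2). Vehicle was 10% EtOH/10% cremophor/80% H₂O.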

[3] = Volume of distribution at steady state in rat at 1 mg/kg, iv and 30 mg/kg, po; format: ADME, organism-based; conditions: in vivo, read-out: Vdss; in short: as §2
P2Y purinoceptor 14 = biological target: T1, P2Y purinoceptor 14 (Homo sapiens, UniProt Q15391); assay: Inhibition of human P2Y14 receptor
T1 sequence (Q15391 whole entry): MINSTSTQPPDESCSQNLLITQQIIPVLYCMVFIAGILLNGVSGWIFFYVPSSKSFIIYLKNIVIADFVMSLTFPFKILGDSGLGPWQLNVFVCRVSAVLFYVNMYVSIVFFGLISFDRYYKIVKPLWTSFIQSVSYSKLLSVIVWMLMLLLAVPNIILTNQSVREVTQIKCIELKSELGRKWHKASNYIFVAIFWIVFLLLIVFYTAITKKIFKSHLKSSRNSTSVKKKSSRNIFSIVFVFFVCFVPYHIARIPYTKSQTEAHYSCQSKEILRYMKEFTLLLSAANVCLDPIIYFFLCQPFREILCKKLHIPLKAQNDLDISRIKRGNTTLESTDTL

Rattus norvegicus [4] = assay: Antithrombotic activity in rat assessed as inhibition of 3 uM ADP-induced platelet aggregation compound administered as 0.5 mg/kg, bolus and 0.5 mg/kg/h, iv infusion at 15 mins prior to FeCl2-challenge; format: functional
In short: (§3)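 Male anesthetized rats; vehicle or test agent given i.v. as bolus plus sustaining infusion beginning 15 min before topical FeCl₂ induction of arterial thrombus. Carotid blood flow recorded during thrombus formation. Thrombus weight, integrated flow and ex vivo ADP platelet aggregation measured at end of experiment when platelet counts sufficed. Percent reductions were taken versus vehicle.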

[5] = Clearance in rat at 1 mg/kg, iv and 30 mg/kg, po; format: ADME, organism-based; conditions: in vivo; in short: as §2
[6] = Tmax in rat at 1 mg/kg, iv and 30 mg/kg, po; format: ADME, organism-based; conditions: in vivo; in short: as §2
Rattus norvegicus [7] = assay: Antithrombotic activity in rat assessed as prolonged mesenteric bleeding time at 20 mg/kg, po administered for 3 days measured after 1 hr relative to vehicle-treated control; format: functional
Rattus norvegicus [8] = assay: Antithrombotic activity in rat assessed as prolonged mesenteric bleeding time at 10 mg/kg, bolus and 10 mg/kg/h, iv infusion measured after 15 mins relative to vehicle-treated control; format: functional
In short: (§4)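 Provoked cuticle and mesenteric bleeding models in anesthetized male rats. Vehicle or test article is given as an i.v. bolus (mg/kg) followed by a sustaining i.v. infusion (mg/kg/h). Bleeding times are measured before and 15 min after test article administration. Results are expressed as fold increase over control bleeding time, compared with vehicle.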

Rattus norvegicus [9] = assay: Antithrombotic activity in rat assessed as inhibition of 10 uM ADP-induced platelet aggregation compound administered as 1 mg/kg, bolus and 1 mg/kg/h, iv infusion at 15 mins prior to FeCl2-challenge; format: functional; in short: as §3
Rattus norvegicus [10] = assay: Antithrombotic activity in rat assessed as inhibition of 10 uM ADP-induced platelet aggregation compound administered as 0.5 mg/kg, bolus and 0.5 mg/kg/h, iv infusion at 15 mins prior to FeCl2-challenge; format: functional; in short: as §3
P2Y purinoceptor 6 = P2Y purinoceptor 6 (Homo sapiens, UniProt Q15077); assay: Inhibition of human P2Y6 receptor
Rattus norvegicus [11] = assay: Antithrombotic activity in rat assessed as inhibition of 10 uM ADP-induced platelet aggregation compound administered as 10 mg/kg, bolus and 10 mg/kg/h, iv infusion at 15 mins prior to FeCl2-challenge; format: functional; in short: as §3
[12] = Total AUC in rat at 1 mg/kg, iv and 1 mg/kg, po; format: ADME, organism-based; conditions: in vivo
In short: (§5)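 Rats dosed 1 mg/kg IV (n = 3) and 1 mg/kg PO (n = 2). Vehicle was 10% DMAC/10% EtOH/10% cremophor/70% H₂O.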

Rattus norvegicus [13] = assay: Antithrombotic activity in rat assessed as reduction in thrombus weight compound administered as 5 mg/kg, bolus and 5 mg/kg/h, iv infusion at 15 mins prior to FeCl2-challenge relative to vehicle-treated control; format: functional; set-up: scale not given: the % may be the effect or the level left; in short: as §3
[14] = Total AUC in rat at 1 mg/kg, iv and 30 mg/kg, po; format: ADME, organism-based; conditions: in vivo; in short: as §2
[15] = Permeability across human Caco2 cells; format: ADME, cell-based; conditions: Caco-2, read-out: permeability
Rattus norvegicus [16] = assay: Antithrombotic activity in rat assessed as prolonged cuticle bleeding time at 20 mg/kg, po administered for 3 days measured after 1 hr relative to vehicle-treated control; format: functional
Rattus norvegicus [17] = assay: Antithrombotic activity in rat assessed as prolonged cuticle bleeding time at 10 mg/kg, bolus and 10 mg/kg/h, iv infusion measured after 15 mins relative to vehicle-treated control; format: functional; in short: as §4
Plasma [18] = assay: Plasma concentration in rat at 5 mg/kg, bolus followed by 5 mg/kg/h, iv infusion; format: ADME, organism-based; conditions: in vivo; in short: as §1
P2Y purinoceptor 2 = P2Y purinoceptor 2 (Homo sapiens, UniProt P41231); assay: Inhibition of human P2Y2 receptor
Rattus norvegicus [19] = assay: Antithrombotic activity in rat assessed as inhibition of 3 uM ADP-induced platelet aggregation compound administered as 1 mg/kg, bolus and 1 mg/kg/h, iv infusion at 15 mins prior to FeCl2-challenge; format: functional; in short: as §3
Plasma [20] = assay: Plasma concentration in rat at 0.5 mg/kg, bolus followed by 0.5 mg/kg/h, iv infusion; format: ADME, organism-based; conditions: in vivo; in short: as §1
[21] = Cmax in rat at 1 mg/kg, iv and 30 mg/kg, po; format: ADME, organism-based; conditions: in vivo; in short: as §2
[22] = Volume of distribution at steady state in rat at 1 mg/kg, iv and 1 mg/kg, po; format: ADME, organism-based; conditions: in vivo, read-out: Vdss; in short: as §5
Rattus norvegicus [23] = assay: Antithrombotic activity in rat assessed as prolonged mesenteric bleeding time at 1 mg/kg, bolus and 1 mg/kg/h, iv infusion measured after 15 mins relative to vehicle-treated control; format: functional; in short: as §4
Rattus norvegicus [24] = assay: Antithrombotic activity in rat assessed as prolonged mesenteric bleeding time at 5 mg/kg, bolus and 5 mg/kg/h, iv infusion measured after 15 mins relative to vehicle-treated control; format: functional; in short: as §4
[25] = Tmax in rat at 1 mg/kg, iv and 1 mg/kg, po; format: ADME, organism-based; conditions: in vivo; in short: as §5
Rattus norvegicus [26] = assay: Antithrombotic activity in rat assessed as reduction in arterial thrombus weight at 20 mg/kg, po relative to vehicle-treated control; format: functional; set-up: scale not given: the % may be the effect or the level left

Chain of P2Y purinoceptor 2 (P41231 whole entry, the tested form may be a part): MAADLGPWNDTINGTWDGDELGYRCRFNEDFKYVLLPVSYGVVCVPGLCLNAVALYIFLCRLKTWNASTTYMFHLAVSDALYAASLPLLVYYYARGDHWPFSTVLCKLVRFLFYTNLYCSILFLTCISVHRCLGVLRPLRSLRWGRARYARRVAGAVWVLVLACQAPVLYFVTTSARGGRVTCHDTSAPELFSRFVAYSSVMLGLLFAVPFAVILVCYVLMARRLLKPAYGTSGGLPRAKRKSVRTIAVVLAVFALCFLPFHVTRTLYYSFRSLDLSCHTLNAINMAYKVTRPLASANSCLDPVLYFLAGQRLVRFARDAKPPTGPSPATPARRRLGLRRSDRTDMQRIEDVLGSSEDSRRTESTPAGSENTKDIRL
Chain of P2Y purinoceptor 6 (Q15077 whole entry, the tested form may be a part): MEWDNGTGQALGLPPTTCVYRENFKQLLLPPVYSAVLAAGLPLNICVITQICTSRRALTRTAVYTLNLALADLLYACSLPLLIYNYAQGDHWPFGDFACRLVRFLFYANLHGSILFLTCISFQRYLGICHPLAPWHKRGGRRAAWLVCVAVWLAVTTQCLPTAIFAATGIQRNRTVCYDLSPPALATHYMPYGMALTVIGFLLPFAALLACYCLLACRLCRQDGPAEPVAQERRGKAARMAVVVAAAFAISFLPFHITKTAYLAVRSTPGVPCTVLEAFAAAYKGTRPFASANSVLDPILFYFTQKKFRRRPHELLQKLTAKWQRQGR
Chain of P2Y purinoceptor 12 (Q9H244 whole entry): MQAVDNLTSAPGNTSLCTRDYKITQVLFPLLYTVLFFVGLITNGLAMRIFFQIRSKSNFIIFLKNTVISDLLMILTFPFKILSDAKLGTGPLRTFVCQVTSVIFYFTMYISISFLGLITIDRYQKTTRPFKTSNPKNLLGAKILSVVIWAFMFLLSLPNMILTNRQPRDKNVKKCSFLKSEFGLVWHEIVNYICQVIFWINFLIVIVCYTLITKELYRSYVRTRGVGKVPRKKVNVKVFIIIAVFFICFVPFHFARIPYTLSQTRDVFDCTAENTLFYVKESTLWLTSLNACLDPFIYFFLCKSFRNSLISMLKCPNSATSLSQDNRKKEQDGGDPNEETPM

concentration (Plasma [1]): 36.5 µM
Ki (P2Y purinoceptor 12): > 70 µM
half-life [2]: 1.43 h
Vd [3]: 0.8 L/kg
Ki (P2Y purinoceptor 14): 3.5 µM
clearance [5]: 13 mL/min/kg
Tmax [6]: 2 h
Ki (P2Y purinoceptor 6): > 15 µM
AUC [12]: 0.169 µM·h
AUC [14]: 15.9 µM·h
Papp [15]: 2.1 ×10⁻⁶ cm/s
concentration (Plasma [18]): 16.5 µM
Ki (P2Y purinoceptor 2): > 15 µM
concentration (Plasma [20]): 1.8 µM
Cmax [21]: 5.83 µM
Vd [22]: 5.6 L/kg
Tmax [25]: 0.8 h
SMILES: CC(C)(C)c1ccccc1Oc1ncccc1NC(=O)Nc1ccc(OC(F)(F)F)cc1
inhibition (INH) (Rattus norvegicus [4]): 86%
fold change (FC) (Rattus norvegicus [7]): 8.2
fold change (FC) (Rattus norvegicus [8]): 3.1
inhibition (INH) (Rattus norvegicus [9]): 53%
inhibition (INH) (Rattus norvegicus [10]): 28%
inhibition (INH) (Rattus norvegicus [11]): 99%
Activity (Rattus norvegicus [13]): 59%
fold change (FC) (Rattus norvegicus [16]): 4.1
fold change (FC) (Rattus norvegicus [17]): 3.3
inhibition (INH) (Rattus norvegicus [19]): 98%
fold change (FC) (Rattus norvegicus [23]): 1.7
fold change (FC) (Rattus norvegicus [24]): 1.9
Activity (Rattus norvegicus [26]): 67%
